Measured values taken from ChEMBL document CHEMBL1142247, “Structure-based design of novel groups for use in the P1 position of thrombin inhibitor scaffolds. Part 2: N-acetamidoimidazoles” (Bioorg Med Chem Lett, 2008).
Active and inactive are the calls of the source. The rule behind the calls is not given here.

Legend:
[1] = system: Plasma; experiment: Anticoagulant potency in human plasma assessed as concentration required to double activated partial thromboplastin time; format: functional, cell-free
[2] = Selectivity for thrombin over trypsin
[3] = biological target: Prothrombin (Homo sapiens, UniProt P00734); experiment: Inhibition of thrombin
[4] = Inhibition of trypsin
[5] = Cmax in dog at 0.5 mg/kg, po; format: ADME, organism-based, Canis lupus familiaris; set-up: dose 0.5 mg/kg, route oral; conditions: in vivo
[6] = system: Canis familiaris; experiment: (§1) Half life in dog at 5 mg/kg, po; format: ADME, organism-based, Canis lupus familiaris; set-up: dose 5 mg/kg, route oral; conditions: in vivo
[7] = Half life in dog at 1 mg/kg, po; format: ADME, organism-based, Canis lupus familiaris; set-up: dose 1 mg/kg, route oral; conditions: in vivo
[8] = Half life in dog at 0.5 mg/kg, po; format: ADME, organism-based, Canis lupus familiaris; set-up: dose 0.5 mg/kg, route oral; conditions: in vivo
[9] = system: Rattus norvegicus; experiment: Antithrombotic activity against ferric chloride induced thrombosis in rat at 10 ug/kg/min, iv; format: functional, organism-based
Summary of the method: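 Ferric chloride-induced thrombosis in rats, with compound given by intravenous infusion at 10 µg/kg/min. Read-out is the number of animals with vessel occlusion out of 6.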

[10] = Cmax in rhesus monkey at 5 mg/kg, po; format: ADME, organism-based, Macaca mulatta; set-up: dose 5 mg/kg, route oral; conditions: in vivo
[11] = Cmax in dog at 5 mg/kg, po; format: ADME, organism-based, Canis lupus familiaris; set-up: dose 5 mg/kg, route oral; conditions: in vivo
[12] = Half life in rhesus monkey at 5 mg/kg, po; format: ADME, organism-based, Macaca mulatta; set-up: dose 5 mg/kg, route oral; conditions: in vivo
[13] = as §1; format: ADME, organism-based, Canis lupus familiaris; set-up: dose 5 mg/kg, route oral; conditions: in vivo

Compound | Selectivity ratio [2] | Ki [3] [µM] | Ki [4] [µM] | Activity [1] [µM] | other results
Cc1nc(N)ccc1CNC(=O)Cn1c(C)ccc(NS(=O)(=O)Cc2ccccc2)c1=O [L-374087] | 6400 | – | 3.2 | 0.21 | Cmax [5]: 2000 nM; t1/2 [6]: 2.5 h; half-life [7]: 2.5 h; half-life [8]: 3.8 h
CCC(C)(C)NC(=O)Cn1cnc(C)c1Cn1c(C)ccc(NS(=O)(=O)Cc2ccccc2)c1=O | 180000 | 0.00019 | 34 | 0.56 | –
Cc1ncn(CC(=O)NCC2CC2)c1Cn1c(C)ccc(NS(=O)(=O)Cc2ccccc2)c1=O | 52000 | 0.0011 | 57 | – | –
Cc1ncn(CC(=O)NC2CCCNC2)c1Cn1c(C)ccc(NS(=O)(=O)Cc2ccccc2)c1=O (stereo unspecified) | 355000 | 0.00031 | 110 | 0.35 | Activity [9]: inactive
Cc1nc[nH]c1CNC(=O)Cn1c(C)ccc(NS(=O)(=O)Cc2ccccc2)c1=O | – | – | 43 | 1.1 | –
Cc1ncn(CC(=O)NN2CCOCC2)c1Cn1c(C)ccc(NS(=O)(=O)Cc2ccccc2)c1=O | 53000 | 0.0019 | 101 | 0.51 | –
Cc1ncn(CC(=O)NN2CC(O)C2)c1Cn1c(C)ccc(NS(=O)(=O)Cc2ccccc2)c1=O | 48000 | 0.0028 | 167 | 0.66 | –
Cc1ncn(CC(=O)NC(C)(C)CN)c1Cn1c(C)ccc(NS(=O)(=O)Cc2ccccc2)c1=O | 233000 | 0.0003 | 70 | 0.32 | –
Cc1ncn(CC(=O)NN2CCCCC2)c1Cn1c(C)ccc(NS(=O)(=O)Cc2ccccc2)c1=O | 86000 | 0.00065 | 56 | 0.37 | Activity [9]: inactive
Cc1ncn(CC(=O)NC2CC(N)C2)c1Cn1c(C)ccc(NS(=O)(=O)Cc2ccccc2)c1=O (stereo unspecified) | 41000 | 0.003 | 122 | 0.65 | –
Cc1ncn(CC(=O)NC2CC2)c1Cn1c(C)ccc(NS(=O)(=O)Cc2ccccc2)c1=O | 103000 | 0.0018 | 185 | 0.68 | –
Cc1ncn(CC(=O)OC(C)(C)C)c1Cn1c(C)ccc(NS(=O)(=O)Cc2ccccc2)c1=O | 104000 | 0.00048 | 50 | – | –
Cc1ncn(CC(=O)NC2CCCNC2)c1CNC(=O)Cn1c(C)cnc(NCCc2ccccc2)c1=O (stereo unspecified) | – | 0.0012 | 18 | 0.7 | Cmax [10]: 360 nM; Cmax [11]: 1460 nM; half-life [12]: 1.1 h; half-life [13]: 1.6 h

The next lines start with results.

Selectivity ratio [2] | Ki [3] [µM] | Ki [4] [µM] | Compound | Activity [1] [µM] | other results
59000 | 0.00083 | 49 | Cc1ncn(CC(=O)NCC(F)(F)F)c1Cn1c(C)ccc(NS(=O)(=O)Cc2ccccc2)c1=O | 0.53 | –
190000 | 0.00036 | 68 | Cc1ncn(CC(=O)NC(C)(C)C)c1Cn1c(C)ccc(NS(=O)(=O)Cc2ccccc2)c1=O | 0.52 | –
70000 | 0.002 | 137 | CCNC(=O)Cn1cnc(C)c1Cn1c(C)ccc(NS(=O)(=O)Cc2ccccc2)c1=O | 0.7 | –
94000 | 0.0009 | 85 | Cc1ncn(CC(=O)NCCN)c1Cn1c(C)ccc(NS(=O)(=O)Cc2ccccc2)c1=O | 0.39 | Activity [9]: inactive
48000 | 0.0024 | 115 | Cc1ncn(CC(=O)NCCO)c1Cn1c(C)ccc(NS(=O)(=O)Cc2ccccc2)c1=O | 0.85 | –
118000 | 0.00068 | 80 | Cc1ncn(CC(=O)NCC(C)(C)N)c1Cn1c(C)ccc(NS(=O)(=O)Cc2ccccc2)c1=O | 0.26 | –
